How the values were obtained:
Type in all cases: ADME
[1] = The half-life for cyclization reaction at pH 2.4
How it was run: (§1)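 Amines generated from the 2-nitroaryl amides, incubated at 37 °C in aqueous buffer of ionic strength 0.01 M. Cyclization followed at the same time by UV/vis spectrophotometry in thermostated stoppered cuvettes and by C-18 reverse-phase HPLC (MeOH/10 mM phosphate pH 7 mobile phase). Runs lasted 4 h at first, extended to about 4 half-lives when product formed. Pseudo-first-order k_obs was taken from first-order loss of amine peak area.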

[2] = The observed pseudo-first-order rate constant of compound for cyclization reaction at pH 2.4; how it was run: as §1
[3] = The half-life for cyclization reaction at pH 6.8; how it was run: as §1
[4] = The observed pseudo-first-order rate constant of compound for cyclization reaction at pH 6.8; how it was run: as §1
[5] = The observed pseudo-first-order rate constants of compound for cyclization reaction at pH 2.4; how it was run: as §1

| SMILES | half-life [1] [min] | K obs [2] [min⁻¹] | half-life [3] [min] | K obs [4] [min⁻¹] | K obs [5] [min⁻¹] | T1/2 [1] [min] |
| --- | --- | --- | --- | --- | --- | --- |
| COc1ccc(NC(=O)c2c(C)nn(-c3ccccc3)c2-c2ccccc2N)cc1 | 36 | 0.019 |  |  |  |  |
| COc1ccc(N(C)C(=O)C(C)(C)c2ccccc2N)cc1 | 0.28 | 2.5 | 800 | 0.0009 |  |  |
| COc1ccc(NC(=O)[C@@H]2CCCN2C(=O)c2ccccc2N)cc1 | 74 | 0.0094 |  |  |  |  |
| COc1ccc(NC(=O)CCc2ccccc2N)cc1 | 58 | 0.012 |  |  |  |  |
| Nc1ccccc1CC(=O)Nc1cnc2ccccc2c1 | 87 |  |  |  | 0.008 |  |
| COc1ccc(NC(=O)C(C)(C)c2cc(C(=O)NCCN(C)C)ccc2N)cc1 | 0.27 | 2.58 | 770 | 0.0009 |  |  |
| COc1ccc(NC(=O)Cn2ncc3cccc(N)c32)cc1 | 83 | 0.0084 |  |  |  |  |
| CCC(CC)(C(=O)Nc1ccc(OC)cc1)c1ccccc1N | 0.43 | 1.64 | 250 | 0.028 |  |  |
| COc1ccc(NC(=O)C(C)(C)c2ccccc2N)cc1 |  | 10 | 72 | 0.0096 |  | 0.07 |
| CC(=O)c1ccc(NC(=O)C(C)(C)c2ccccc2N)cc1 |  | 21 | 35 | 0.02 |  | 0.033 |
| COc1ccc(NC(=O)C(C)(C)c2ncccc2N)cc1 | 8.9 | 0.078 | 530 | 0.0013 |  |  |
| COc1ccc(NC(=O)c2cccc3cccc(N)c23)cc1 | 6.3 |  |  |  | 0.11 |  |
| Nc1ccccc1CCC(=O)Nc1cnc2ccccc2c1 | 32 | 0.022 |  |  |  |  |
| COc1ccc(NC(=O)CS(=O)(=O)c2c(C)cccc2N)cc1 | 1700 | 0.0004 |  |  |  |  |
| COc1ccc(NC(=O)Cc2ccccc2N)cc1 | 260 | 0.0026 |  |  |  |  |
| CN(C)c1ccc(NC(=O)C(C)(C)c2ccccc2N)cc1 |  |  | 71 | 0.0097 |  |  |
| CC(C)(C(=O)Nc1ccccc1)c1ccccc1N |  | 21 | 35 | 0.02 |  | 0.033 |
| COc1ccc(NC(=O)C(C)c2ccccc2N)cc1 (stereo not given) | 16 | 0.043 |  |  |  |  |
